Laboratory results as given in PubChem BioAssay.
Active and inactive are the calls of the source. Cut-off read from the data, not from the text of the source, unless noted: active = inhibition above about 30%; inactive = the rest.

Tests used:
[1] = HUVEC growth inhibition – cell-based, human, primary screen (AID 575;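 active = viability at or below 30% in both replicate assays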;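 note: 100% = median of untreated cell wells with 0.1% DMSO on each plate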); settings: HUVEC proliferation, CellTiter-Glo luminescence, 72 h; at 10 µM; stronger effect = lower value
Procedure, shortened: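 Test system: primary human umbilical vein endothelial cells. Quantity: 1250 cells/well. Compound: single 10 µM dose, 0.1% DMSO, from 5x medium stock. Timing: 72 h treatment at 37 °C. Detection: ATP-based CellTiter-Glo luminescent read. Benchmarks: vehicle and MePR control wells. Format: 384-well plates coated with collagen.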

[2] = growth inhibitors of H69AR lung tumor, primary screen, human, duplicate replicates (AID 580;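 active = viability at or under a set limit in both replicates, limit being median viability minus 3 SD, cut at about 48% in these data, passing the limit was not always enough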;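 note: 100% = mean luminescence of untreated wells and 0% = no signal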); settings: H69AR lung tumor cells viability, ATP luminescence, 72 h; at 10 µM; stronger effect = lower value
[3] = reversal of MRP1-mediated doxorubicin resistance, pilot screen, H69AR cells, doxorubicin co-treatment (AID 601;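 active = viability loss from added drug above about 55%, and viability with drug at most 40%, in both replicates, limit read from the data, passing the limit was not always enough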); settings: CellTiter-Glo, 72 h, at 10 µM; for differential viability (reversal): stronger effect = higher value
[4] = 384-well plate pilot, post-Golgi transport modulator project, inhibition of yeast transport mutant growth (AID 636; in the data active = inhibition above about 31%); settings: absorbance 615 nm, about 18 h, stronger effect = higher value
[5] = growth suppression of yeast trafficking mutant, preliminary HTS, modulators of trafficking downstream of Golgi apparatus project, 1536-format plate, OD 615 nm (AID 637); settings: yeast transport mutant growth, absorbance 615 nm, 18 h; stronger effect = higher value
[6] = H69AR cells + 2 uM doxorubicin, measured here: viability with 2 uM doxorubicin, stronger effect = lower value
[7] = H69AR cells, compound alone cytotoxicity

Row | SMILES | viability [1] | viability [2] | differential viability (reversal) ([3]; H69AR cells + 2 uM doxorubicin) | viability [3, 6] [%] | viability [3, 7] [%] | inhibition [4] | inhibition [5]
1 | Cc1ccc(CCSCC(=O)O)cn1 | 109% (inactive) | 101% (inactive) | 2.9% (inactive) | 98.3 | 101 | -2.4% (inactive) | 0.16% (inactive)
2 | C=CCn1c(=O)[nH]c2cc(C(=O)N3CCN(c4ccc(C(C)=O)cc4)CC3)ccc2c1=O | 68.5% (inactive) | 92.4% (inactive) | 13.4% (inactive) | 79 | 92.4 | -1.97% (inactive) | -5.71% (inactive)
3 | COC(=O)c1c(C(=O)OC)n(CCCN)c2ccc(C)cc12 | 89.1% (inactive) | 89.7% (inactive) | 4.39% (inactive) | 85.3 | 89.7 | -0.52% (inactive) | -1.11% (inactive)
4 | Cc1ccc(SCCC(=O)N(C)C)cc1 | 105% (inactive) | 103% (inactive) | 18.3% (inactive) | 84.6 | 103 | -2.89% (inactive) | 0% (inactive)
5 | Cc1cc(C(=O)N2CCN(C(c3ccccc3)c3ccccc3)CC2)no1 | 121% (inactive) | 89.1% (inactive) | 3.42% (inactive) | 85.7 | 89.1 | -6.18% (inactive) | 0.16% (inactive)
6 | CC1CC(C)CN(CCCNC(=O)c2ccc3c(c2)NC(=O)C(N2CCCCC2)S3)C1 (stereo unspecified) | 88.6% (inactive) | 87.8% (inactive) | 4.94% (inactive) | 82.8 | 87.8 | 2.4% (inactive) | -7.14% (inactive)
7 | CC1=C(C#N)C(c2ccc3ncccc3c2)C(C#N)=C(C)N1 | 86.2% (inactive) | 97% (inactive) | -1.7% (inactive) | 98.7 | 97 | -4.74% (inactive) | 0% (inactive)
8 | CCOC(=O)C1CCCN(C(=O)c2cccs2)C1 (stereo unspecified) | 96.7% (inactive) | 98.3% (inactive) | 15.4% (inactive) | 82.9 | 98.3 | -6.18% (inactive) | 0.48% (inactive)
9 | O=C1C2C3C=CC(C3)C2C(=O)N1CNc1ccc(O)cc1 (stereo unspecified) | 93.7% (inactive) | 90.7% (inactive) | -11.8% (inactive) | 102 | 90.7 | 0.13% (inactive) | -4.6% (inactive)
10 | CSc1cccc(NC(=O)C2CCN(S(C)(=O)=O)CC2)c1 | 107% (inactive) | 90.3% (inactive) | 0.77% (inactive) | 89.6 | 90.3 | -4.08% (inactive) | 2.06% (inactive)
11 | O=C1CNCc2[nH]c3ccccc3c2N1c1ccccc1 | 94.2% (inactive) | 94.8% (inactive) | -1.22% (inactive) | 96 | 94.8 | -3.95% (inactive) | 1.27% (inactive)
12 | CNCCC(Oc1ccc(C(F)(F)F)cc1)c1ccccc1 (stereo unspecified) | 54.1% (inactive) | 58.5% (inactive) | -6.63% (inactive) | 65.2 | 58.5 | 2.47% (inactive) | -3% (inactive)
13 | CCS(=O)(=O)N1CCC(C(=O)N2CCOCC2)CC1 | 92.1% (inactive) | 98.5% (inactive) | -1.11% (inactive) | 99.6 | 98.5 | -0.52% (inactive) | -0.16% (inactive)
14 | CCc1ncc(C(O)c2cccc(OC)c2OC)n1C (stereo unspecified) | 101% (inactive) | 98.7% (inactive) | 11.3% (inactive) | 87.3 | 98.7 | -3.68% (inactive) | 4.13% (inactive)
15 | CSc1nnc(-c2cnccn2)n1C | 107% (inactive) | 90.7% (inactive) | 0.99% (inactive) | 89.7 | 90.7 | -0.39% (inactive) | 4.92% (inactive)
16 | Cc1c(C(=O)Nc2ccncc2)oc2c1C(=O)CC(C)(C)C2 | 95.9% (inactive) | 91.3% (inactive) | -5.27% (inactive) | 96.6 | 91.3 | -8.4% (inactive) | -1.43% (inactive)
17 | COC(=O)c1cc(-c2c(C)nn(-c3ccccc3)c2C)n[nH]1 | 97.8% (inactive) | 101% (inactive) | -2.79% (inactive) | 104 | 101 | -2.63% (inactive) | -4.76% (inactive)
18 | CC(=O)NCC(=O)OC(C)C(=O)Nc1ccc(C(C)=O)cc1 (stereo unspecified) | 97.1% (inactive) | 95.2% (inactive) | -2.15% (inactive) | 97.3 | 95.2 | -6.75% (inactive) | -5.4% (inactive)
